Assay results from ChEMBL document CHEMBL2169854, “New insight into the central benzodiazepine receptor-ligand interactions: design, synthesis, biological evaluation, and molecular modeling of 3-substituted 6-phenyl-4H-imidazo[1,5-a][1,4]benzodiazepines and related compounds” (J Med Chem, 2011).
Activity calls are given as the source filed them. The calls are words filed in the database; no cut-off is given here.

Legend:
Format in all cases: functional, organism-based
Mus musculus [1] = test: Myorelaxant activity in mouse assessed as motor coordination measuring number of falls at 10 mg/kg, po measured for 30 seconds after 45 mins of compound administration by rotarod test; set-up: dose 10 mg/kg
Procedure, shortened: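 In mice, falls from the rotating rod were counted for 30 s after dosing. Compound was given orally in 1% CMC and diazepam ip in saline. Results were compared against saline/CMC controls by ANOVA.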

Mus musculus [2] = test: Antiamnesic activity against scopolamine-induced amnesic effect in mouse at 10 mg/kg, po by passive avoidance test; set-up: dose 10 mg/kg
Procedure, shortened: (§1)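 In a mouse passive-avoidance test, oral doses in 1% CMC were tested against amnesia induced by 1.5 mg/kg scopolamine ip. Retention latency was scored and compared with controls by ANOVA.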

Mus musculus [3] = test: […] activity in mouse assessed as effect on explorative activity measuring number of inspections at 10 mg/kg, po after 5 mins by hole-board test relative to CMC-treated control; set-up: dose 10 mg/kg
Procedure, shortened: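 Mice dosed orally in 1% CMC were placed singly on a 16-hole board for 5 min. Photocells counted plane movements (spontaneous motility) and hole explorations. Groups of 12–15 mice were compared with CMC controls.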

Mus musculus [4] = test: Anxiolytic effect in mouse assessed as increase in time spent in light compartment at 1 mg/kg, po by light/dark box test; set-up: dose 1 mg/kg
Procedure, shortened: (§2)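 Male mice were used. Compound was given orally as a suspension in 1% CMC; diazepam was given ip in saline; volume 10 mL/kg. Each mouse was placed in the lit side of a two-compartment light/dark box and observed for 5 min, scoring time in the light and transfers. Groups were compared by ANOVA with Fisher PLSD.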

Mus musculus [5] = test: Anxiolytic effect in mouse assessed as increase in time spent in light compartment at 10 mg/kg, po by light/dark box test; set-up: dose 10 mg/kg; procedure, shortened: as §2
Mus musculus [6] = test: Antiamnesic activity against scopolamine-induced amnesic effect in mouse assessed as increase in retention latency period at 3 mg/kg, po by passive avoidance test; set-up: dose 3 mg/kg; procedure, shortened: as §1

CCOC(=O)c1ncn2c1CN=C(c1ccc(F)cc1)c1cc(F)ccc1-2
Activity (Mus musculus [1]): inactive
Activity (Mus musculus [2]): Active
Activity (Mus musculus [3]): inactive
Activity (Mus musculus [4]): Active
Activity (Mus musculus [5]): Active
Activity (Mus musculus [6]): Active
